Assay results reported in ChEMBL document CHEMBL2311491, “Development of new cyclic plasmin inhibitors with excellent potency and selectivity” (J Med Chem, 2013).
One block for each compound: values may come before it.

Assays:
Plasma kallikrein = Plasma kallikrein (Homo sapiens, UniProt P03952); assay: Inhibition of human plasma kallikrein using H-D-Pro-Phe-Arg-pNA as substrate after 5 to 10 mins by micro plate reader analysis
Trypsin = Trypsin (Sus scrofa, UniProt P00761); assay: Inhibition of pig trypsin using CH3SO2-D-Cha-Gly-Arg-pNA as substrate after 5 to 10 mins by micro plate reader analysis
Sequence of Trypsin (P00761 whole entry): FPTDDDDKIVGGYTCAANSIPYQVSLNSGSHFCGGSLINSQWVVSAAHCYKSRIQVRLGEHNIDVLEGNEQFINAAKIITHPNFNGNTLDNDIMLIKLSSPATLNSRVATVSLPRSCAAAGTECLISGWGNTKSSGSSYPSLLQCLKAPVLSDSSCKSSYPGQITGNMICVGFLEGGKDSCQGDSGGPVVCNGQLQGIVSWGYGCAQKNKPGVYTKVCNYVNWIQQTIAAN

Coagulation factor X = Coagulation factor X (Homo sapiens, UniProt P00742); assay: Inhibition of human factor Xa using CH3OCO-D-Cha-Gly-Arg-pNA as substrate after 5 to 10 mins by micro plate reader analysis
Sequence of Coagulation factor X (P00742 41-179 limits assumed): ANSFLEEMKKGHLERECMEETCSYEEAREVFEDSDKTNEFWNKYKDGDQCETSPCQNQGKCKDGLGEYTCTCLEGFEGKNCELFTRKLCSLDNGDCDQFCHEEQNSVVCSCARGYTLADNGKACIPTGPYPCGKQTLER
Sequence of Coagulation factor X (P00742 235-488 limits assumed): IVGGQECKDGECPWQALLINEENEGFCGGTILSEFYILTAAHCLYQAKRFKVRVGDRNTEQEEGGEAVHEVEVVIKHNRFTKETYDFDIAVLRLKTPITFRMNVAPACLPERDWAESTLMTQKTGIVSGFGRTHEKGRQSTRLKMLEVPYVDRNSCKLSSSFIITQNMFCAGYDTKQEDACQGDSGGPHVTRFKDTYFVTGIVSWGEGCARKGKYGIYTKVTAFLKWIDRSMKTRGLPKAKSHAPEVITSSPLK

Prothrombin = Prothrombin (Homo sapiens, UniProt P00734); assay: Inhibition of human thrombin using CH3SO2-D-Cha-Gly-Arg-pNA as substrate after 5 to 10 mins by micro plate reader analysis
[1] = biological target: Vitamin K-dependent protein C (Homo sapiens, UniProt P04070); assay: Inhibition of human activated protein C using H-D-Lys(Cbz)-Pro-Arg-pNA as substrate after 5 to 10 mins by micro plate reader analysis
Sequence of Vitamin K-dependent protein C (P04070 43-197 limits assumed): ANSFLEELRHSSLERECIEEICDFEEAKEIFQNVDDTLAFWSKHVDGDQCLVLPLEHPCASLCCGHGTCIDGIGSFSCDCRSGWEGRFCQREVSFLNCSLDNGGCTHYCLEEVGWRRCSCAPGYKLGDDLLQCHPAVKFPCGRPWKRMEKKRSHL
Sequence of Vitamin K-dependent protein C (P04070 212-461 limits assumed): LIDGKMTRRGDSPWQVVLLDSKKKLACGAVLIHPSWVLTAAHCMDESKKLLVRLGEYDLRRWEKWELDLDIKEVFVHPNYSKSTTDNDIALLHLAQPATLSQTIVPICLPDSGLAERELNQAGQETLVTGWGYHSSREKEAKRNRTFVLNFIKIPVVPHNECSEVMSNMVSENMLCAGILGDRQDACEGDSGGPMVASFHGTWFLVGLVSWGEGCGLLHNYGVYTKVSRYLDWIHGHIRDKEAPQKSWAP

Plasminogen = Plasminogen (Homo sapiens, UniProt P00747); assay: Inhibition of human plasmin protease domain using Tos-Gly-Pro-Lys-pNA as substrate by micro plate reader analysis
Sequence of Plasminogen (P00747 97-580 limits assumed): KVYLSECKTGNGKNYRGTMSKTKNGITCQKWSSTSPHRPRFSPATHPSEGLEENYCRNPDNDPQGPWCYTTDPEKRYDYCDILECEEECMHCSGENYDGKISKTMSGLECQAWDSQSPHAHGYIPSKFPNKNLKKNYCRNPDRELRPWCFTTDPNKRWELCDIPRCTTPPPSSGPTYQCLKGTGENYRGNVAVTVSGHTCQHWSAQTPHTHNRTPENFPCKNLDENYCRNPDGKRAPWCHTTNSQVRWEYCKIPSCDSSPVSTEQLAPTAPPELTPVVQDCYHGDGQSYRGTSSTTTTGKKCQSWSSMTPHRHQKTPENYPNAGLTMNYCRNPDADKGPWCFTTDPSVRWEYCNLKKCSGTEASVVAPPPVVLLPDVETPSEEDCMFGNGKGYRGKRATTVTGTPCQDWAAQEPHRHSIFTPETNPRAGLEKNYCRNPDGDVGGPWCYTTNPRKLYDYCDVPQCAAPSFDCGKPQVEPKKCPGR
Sequence of Plasminogen (P00747 581-810 limits assumed): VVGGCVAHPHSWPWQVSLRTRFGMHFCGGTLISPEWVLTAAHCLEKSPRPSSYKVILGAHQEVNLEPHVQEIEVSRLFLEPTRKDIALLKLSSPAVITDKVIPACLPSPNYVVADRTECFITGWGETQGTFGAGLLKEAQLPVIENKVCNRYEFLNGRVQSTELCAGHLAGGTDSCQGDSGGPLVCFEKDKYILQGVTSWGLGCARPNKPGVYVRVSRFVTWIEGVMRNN

Plasma [2] = assay: Anticoagulant activity in human plasma assessed as tPA-induced fibrinolysis; format: functional; details: in the assay text read “Antifibrinolytic activity” for “Anticoagulant activity”
Outline: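 tPA-induced fibrinolysis in human plasma. Value reported as EC200, the inhibitor concentration that doubles the clot-to-lysis time.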

[3] = biological target: Complement C1r subcomponent (Homo sapiens, UniProt P00736); assay: Inhibition of human C1r
Sequence of Complement C1r subcomponent (P00736 18-463 limits assumed): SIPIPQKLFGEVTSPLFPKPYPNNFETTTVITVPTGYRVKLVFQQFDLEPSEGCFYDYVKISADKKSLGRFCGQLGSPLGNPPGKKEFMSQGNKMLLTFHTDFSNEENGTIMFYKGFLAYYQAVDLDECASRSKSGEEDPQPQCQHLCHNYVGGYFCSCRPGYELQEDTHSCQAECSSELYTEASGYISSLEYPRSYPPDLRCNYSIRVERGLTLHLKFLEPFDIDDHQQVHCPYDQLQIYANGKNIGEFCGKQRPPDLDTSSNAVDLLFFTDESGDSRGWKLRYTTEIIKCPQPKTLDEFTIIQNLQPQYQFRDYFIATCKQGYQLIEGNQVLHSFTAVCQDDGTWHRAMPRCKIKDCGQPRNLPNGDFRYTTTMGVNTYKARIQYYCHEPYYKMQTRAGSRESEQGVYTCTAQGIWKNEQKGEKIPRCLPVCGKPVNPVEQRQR
Sequence of Complement C1r subcomponent (P00736 464-705 limits assumed): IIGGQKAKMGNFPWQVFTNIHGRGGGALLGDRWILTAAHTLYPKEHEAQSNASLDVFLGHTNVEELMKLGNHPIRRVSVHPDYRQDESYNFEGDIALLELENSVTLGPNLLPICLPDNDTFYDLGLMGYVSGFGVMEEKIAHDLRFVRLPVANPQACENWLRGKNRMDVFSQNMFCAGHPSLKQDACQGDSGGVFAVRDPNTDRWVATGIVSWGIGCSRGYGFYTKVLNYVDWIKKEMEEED

Serine protease 1 = Serine protease 1 (Homo sapiens, UniProt P07477); assay: Inhibition of human trypsin
Sequence of Serine protease 1 (P07477 whole entry): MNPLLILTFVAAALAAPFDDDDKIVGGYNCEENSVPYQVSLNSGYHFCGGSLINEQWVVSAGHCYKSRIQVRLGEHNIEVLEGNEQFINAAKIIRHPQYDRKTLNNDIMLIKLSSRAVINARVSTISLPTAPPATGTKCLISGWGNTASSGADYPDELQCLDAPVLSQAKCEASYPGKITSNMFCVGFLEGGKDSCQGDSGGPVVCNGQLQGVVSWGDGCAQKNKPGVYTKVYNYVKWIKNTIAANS

[4] = biological target: Cytochrome P450 2C19 (Homo sapiens) (UniProt P33261); assay: Inhibition of human recombinant CYP2C19 expressed in Trichoplusia ni BTI-TN-5B1-4 cells preincubated for 15 mins measured after 30 mins by spectrofluorimetry
Coagulation factor XII = Coagulation factor XII (Homo sapiens, UniProt P00748); assay: Inhibition of human FXIIa
Cytochrome P450 3A4 = Cytochrome P450 3A4 (Homo sapiens, UniProt P08684); assay: Inhibition of human recombinant CYP3A4 expressed in Trichoplusia ni BTI-TN-5B1-4 cells preincubated for 15 mins measured after 30 mins by spectrofluorimetry; format: ADME, cell-based
Plasma [5] = assay: Anticoagulant activity in human plasma assessed as concentration required to prothrombin time; format: functional
Outline: (§1)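 Clotting time measured in human plasma spiked with inhibitor. Value reported as EC200, the concentration that doubles the clotting time.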

[6] = Metabolic stability in human liver microsomes assessed as degradation after 60 mins; format: ADME, Microsome; details: read-out: Drug degradation
Plasma [7] = assay: Anticoagulant activity in human plasma assessed as concentration required to thrombin time; format: functional; outline: as §1
Plasma [8] = assay: Anticoagulant activity in human plasma assessed as concentration required to activated partial thromboplastin time; format: functional; outline: as §1
Coagulation factor IX = Coagulation factor IX (Homo sapiens, UniProt P00740); assay: Inhibition of human FIXa
[9] = biological target: L-type Ca channel, phenylalkylamine site (Rattus norvegicus, UniProt P22002+P27732+Q02485); assay: Displacement of [3H](-)-desmethoxyverapamil from wistar rat Ca channel L-type phenylalkylamine receptor at 10 uM; details: probe [3H](-)-desmethoxyverapamil
Outline: (§2)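 Radioligand binding to the ion channel with test compound at 10 μM. Result expressed as % binding; negative values are read as no binding. Assays run by a contract laboratory.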

[10] = biological target: Cytochrome P450 1A2 (Homo sapiens) (UniProt P05177); assay: Inhibition of human recombinant CYP1A2 expressed in Trichoplusia ni BTI-TN-5B1-4 cells preincubated for 15 mins measured after 45 mins by spectrofluorimetry
[11] = biological target: L-type Ca channel, benzothiazepine site (Rattus norvegicus, UniProt P22002+P27732+Q02485); assay: Displacement of [3H]diltiazem from wistar rat Ca channel L-type benzothiazepine receptor at 10 uM; details: probe [3H]diltiazem; outline: as §2
Cytochrome P450 2C9 = Cytochrome P450 2C9 (Homo sapiens, UniProt P11712); assay: Inhibition of human recombinant CYP2C9 expressed in Trichoplusia ni BTI-TN-5B1-4 cells preincubated for 15 mins measured after 45 mins by spectrofluorimetry; format: ADME, cell-based
Sequence of Cytochrome P450 2C9 (P11712 whole entry): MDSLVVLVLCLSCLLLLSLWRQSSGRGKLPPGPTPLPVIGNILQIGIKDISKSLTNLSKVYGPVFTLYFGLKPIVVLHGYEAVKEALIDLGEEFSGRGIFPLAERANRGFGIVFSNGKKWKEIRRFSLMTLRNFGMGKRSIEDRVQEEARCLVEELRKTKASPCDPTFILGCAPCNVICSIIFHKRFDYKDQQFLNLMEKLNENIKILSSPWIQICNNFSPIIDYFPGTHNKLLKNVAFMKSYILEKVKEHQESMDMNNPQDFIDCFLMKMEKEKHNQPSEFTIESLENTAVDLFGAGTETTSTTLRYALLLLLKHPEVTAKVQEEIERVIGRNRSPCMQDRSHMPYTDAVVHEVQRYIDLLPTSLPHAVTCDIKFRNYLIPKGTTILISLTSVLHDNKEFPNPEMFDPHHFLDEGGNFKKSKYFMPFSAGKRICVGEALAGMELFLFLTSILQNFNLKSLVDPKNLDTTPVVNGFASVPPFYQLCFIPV

[12] = biological target: Complement C1s subcomponent (Homo sapiens, UniProt P09871); assay: Inhibition of human C1s
[13] = biological target: L-type Ca channel, dihydropyridine site (Rattus norvegicus, UniProt P22002+P27732+Q02485); assay: Displacement of [3H]nitrendipine from wistar rat Ca channel L-type dihydropyridine receptor at 10 uM; details: probe [3H]nitrendipine; outline: as §2
[14] = Fraction unbound in human plasma; format: ADME, cell-free
Kallikrein-1 = Kallikrein-1 (Homo sapiens, UniProt P06870); assay: Inhibition of urinary kallikrein (unknown origin)
Sequence of Kallikrein-1 (P06870 whole entry): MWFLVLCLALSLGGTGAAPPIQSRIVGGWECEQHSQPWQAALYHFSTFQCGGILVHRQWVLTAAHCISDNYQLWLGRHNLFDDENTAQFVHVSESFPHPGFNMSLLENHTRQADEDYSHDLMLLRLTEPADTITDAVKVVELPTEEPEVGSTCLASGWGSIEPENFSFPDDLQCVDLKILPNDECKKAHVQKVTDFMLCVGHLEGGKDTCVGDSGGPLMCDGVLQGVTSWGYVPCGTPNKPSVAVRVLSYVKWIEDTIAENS

Cytochrome P450 2D6 = Cytochrome P450 2D6 (Homo sapiens, UniProt P10635); assay: Inhibition of human recombinant CYP2D6 expressed in Trichoplusia ni BTI-TN-5B1-4 cells preincubated for 15 mins measured after 45 mins by spectrofluorimetry; format: ADME, cell-based
Rattus norvegicus = species: Rattus norvegicus; assay: Displacement of [3H]batrachotoxinin from wistar rat Na channel at 10 uM
Outline: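 Single-point radioligand binding screen at 10 μM test compound, run by a contract lab under its own protocol. Read-out is percent binding, where negative values mean no binding.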

[15] = biological target: Tissue-type plasminogen activator (Homo sapiens, UniProt P00750); assay: Inhibition of human tPA
hERG (KCNH2) = hERG (KCNH2) (Homo sapiens, UniProt Q12809); assay: Displacement of [3H]astemizole from human ERG channel at 10 uM; details: probe [3H]astemizole; outline: as §2
[16] = Thermodynamic solubility of the compound in 0.9% saline; format: physicochemical; details: read-out: Therm_solubility
[17] = biological target: Urokinase-type plasminogen activator (Homo sapiens, UniProt P00749); assay: Inhibition of human uPA
Coagulation factor XI = Coagulation factor XI (Homo sapiens, UniProt P03951); assay: Inhibition of human FXIa
Sequence of Coagulation factor XI (P03951 19-387 limits assumed): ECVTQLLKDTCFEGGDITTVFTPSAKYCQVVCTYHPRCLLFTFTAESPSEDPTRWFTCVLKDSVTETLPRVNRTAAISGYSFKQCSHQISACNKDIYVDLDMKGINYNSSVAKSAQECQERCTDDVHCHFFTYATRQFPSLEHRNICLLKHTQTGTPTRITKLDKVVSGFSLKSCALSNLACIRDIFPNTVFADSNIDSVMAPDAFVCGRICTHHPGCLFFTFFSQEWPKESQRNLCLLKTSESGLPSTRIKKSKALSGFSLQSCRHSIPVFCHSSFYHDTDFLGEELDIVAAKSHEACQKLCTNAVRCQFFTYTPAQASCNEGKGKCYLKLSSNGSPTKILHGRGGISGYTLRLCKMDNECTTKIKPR
Sequence of Coagulation factor XI (P03951 388-625 limits assumed): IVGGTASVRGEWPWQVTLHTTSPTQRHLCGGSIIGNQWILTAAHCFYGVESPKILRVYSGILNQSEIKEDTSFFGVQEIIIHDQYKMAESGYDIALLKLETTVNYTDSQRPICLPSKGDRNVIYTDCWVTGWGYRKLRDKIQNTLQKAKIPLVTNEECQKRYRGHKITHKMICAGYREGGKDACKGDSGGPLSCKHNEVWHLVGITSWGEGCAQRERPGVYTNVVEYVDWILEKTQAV

Sequence of Plasma kallikrein (P03952 20-390 limits assumed): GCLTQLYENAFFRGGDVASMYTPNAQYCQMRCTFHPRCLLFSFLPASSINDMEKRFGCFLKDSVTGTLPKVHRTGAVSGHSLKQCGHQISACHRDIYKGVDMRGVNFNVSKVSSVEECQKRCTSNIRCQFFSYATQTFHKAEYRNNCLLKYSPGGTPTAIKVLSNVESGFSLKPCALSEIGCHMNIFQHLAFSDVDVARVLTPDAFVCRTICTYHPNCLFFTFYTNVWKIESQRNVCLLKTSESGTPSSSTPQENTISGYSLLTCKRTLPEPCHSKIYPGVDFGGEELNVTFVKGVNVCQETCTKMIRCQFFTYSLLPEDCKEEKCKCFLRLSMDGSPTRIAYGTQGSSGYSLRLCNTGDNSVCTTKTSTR
Sequence of Plasma kallikrein (P03952 391-638 limits assumed): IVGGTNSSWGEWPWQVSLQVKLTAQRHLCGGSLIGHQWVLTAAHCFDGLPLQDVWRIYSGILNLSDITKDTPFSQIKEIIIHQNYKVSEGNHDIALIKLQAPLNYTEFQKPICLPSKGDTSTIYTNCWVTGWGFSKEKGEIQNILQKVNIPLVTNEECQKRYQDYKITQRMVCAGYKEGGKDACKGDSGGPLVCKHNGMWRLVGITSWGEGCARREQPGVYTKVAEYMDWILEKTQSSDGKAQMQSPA

Ki (Plasma kallikrein): 0.5 µM
Ki (Trypsin): 0.0181 µM
Ki (Coagulation factor X): 14 µM
Ki (Prothrombin): 12.1 µM
Ki [1]: > 20 µM
Ki (Plasminogen): 0.00115 µM
SMILES: C[C@@H]1CN2CC(=O)Nc3ccc(cc3)C[C@@H](C(=O)NCc3ccc(C(=N)N)cc3)NC(=O)[C@H](NS(=O)(=O)Cc3ccccc3)Cc3ccc(cc3)NC(=O)CN1C[C@@H]2C

Ki (Plasma kallikrein): 0.242 µM
Ki (Trypsin): 0.055 µM
Ki (Coagulation factor X): 3.7 µM
Ki (Prothrombin): 8.51 µM
Ki [1]: 4.8 µM
Ki (Plasminogen): 0.00162 µM
SMILES: C[C@H]1CN2CC(=O)Nc3ccc(cc3)C[C@@H](NS(=O)(=O)Cc3ccccc3)C(=O)N[C@H](C(=O)NCc3ccc(C(=N)N)cc3)Cc3ccc(cc3)NC(=O)CN1C[C@@H]2C

SMILES: N=C(N)c1ccc(CNC(=O)[C@@H]2Cc3ccc(cc3)NC(=O)CCN3CCN(CCC(=O)Nc4ccc(cc4)C[C@@H](NS(=O)(=O)Cc4ccccc4)C(=O)N2)CC3)cc1.O=C(O)C(F)(F)F
EC200 (Plasma [2]): 180 nM
Ki [3]: > 35 µM
Ki (Plasma kallikrein): 1 µM
Ki (Serine protease 1): 0.0084 µM
IC50 [4]: > 100 µM
Ki (Coagulation factor XII): > 20 µM
IC50 (Cytochrome P450 3A4): > 10 µM
EC200 (Plasma [5]): >100 µM
metabolised at 1 h [6]: 2%
EC200 (Plasma [7]): >100 µM
EC200 (Plasma [8]): >100 µM
Ki (Coagulation factor IX): > 5 µM
Ki (Trypsin): 0.0383 µM
inhibition at 10 µM [9]: 3%
IC50 [10]: > 100 µM
Ki (Coagulation factor X): 25 µM
inhibition at 10 µM [11]: -4%
IC50 (Cytochrome P450 2C9): > 100 µM
Ki [12]: > 35 µM
inhibition at 10 µM [13]: -5%
fraction unbound [14]: 0.67
Ki (Kallikrein-1): 10 µM
IC50 (Cytochrome P450 2D6): > 10 µM
Ki (Prothrombin): 26.4 µM
inhibition (Rattus norvegicus): 27%
Ki [15]: > 40 µM
inhibition at 10 µM (hERG (KCNH2)): 4%
Ki [1]: > 15 µM
solubility thermodynamic [16]: > 2000 µg/mL
Ki [17]: 6.5 µM
Ki (Coagulation factor XI): 3.37 µM
Ki (Plasminogen): 0.0002 µM

Ki (Plasma kallikrein): 0.422 µM
Ki (Trypsin): 0.0102 µM
Ki (Coagulation factor X): 8.5 µM
Ki (Prothrombin): 11.2 µM
Ki [1]: 7.8 µM
Ki (Plasminogen): 0.00132 µM
SMILES: N=C(N)c1ccc(CNC(=O)[C@@H]2Cc3ccc(cc3)NC(=O)CCN3CCCN(CCC(=O)Nc4ccc(cc4)C[C@@H](NS(=O)(=O)Cc4ccccc4)C(=O)N2)CC3)cc1

Ki (Plasma kallikrein): 0.0032 µM
Ki (Trypsin): 0.0034 µM
Ki (Coagulation factor X): 0.0123 µM
Ki (Prothrombin): 0.227 µM
Ki [1]: 0.039 µM
SMILES: N=C(N)c1ccc(CNC(=O)[C@@H]2Cc3cccc(c3)NC(=O)CN3CCN(CC3)CC(=O)Nc3cccc(c3)C[C@@H](NS(=O)(=O)Cc3ccccc3)C(=O)N2)cc1

SMILES: N=C(N)c1ccc(CNC(=O)[C@@H]2Cc3ccc(cc3)NC(=O)CN3CCN(CC3)CC(=O)Nc3ccc(cc3)C[C@@H](NS(=O)(=O)Cc3ccccc3)C(=O)N2)cc1.O=C(O)C(F)(F)F
EC200 (Plasma [2]): 280 nM
Ki [3]: > 50 µM
Ki (Serine protease 1): 0.044 µM
IC50 [4]: > 100 µM
Ki (Coagulation factor XII): > 100 µM
IC50 (Cytochrome P450 3A4): > 22 µM
EC200 (Plasma [5]): >100 µM
metabolised at 1 h [6]: 0%
EC200 (Plasma [7]): >100 µM
EC200 (Plasma [8]): >100 µM
Ki (Coagulation factor IX): > 100 µM
Ki (Trypsin): 0.0626 µM
inhibition at 10 µM [9]: 13%
IC50 [10]: > 10 µM
Ki (Coagulation factor X): > 10 µM
inhibition at 10 µM [11]: 1%
IC50 (Cytochrome P450 2C9): > 100 µM
Ki [12]: > 100 µM
inhibition at 10 µM [13]: -2%
fraction unbound [14]: 0.61
Ki (Kallikrein-1): > 50 µM
IC50 (Cytochrome P450 2D6): > 40 µM
Ki (Prothrombin): 13.9 µM
inhibition (Rattus norvegicus): -8%
Ki [15]: > 100 µM
inhibition at 10 µM (hERG (KCNH2)): 7%
Ki [1]: > 25 µM
solubility thermodynamic [16]: > 2000 µg/mL
Ki [17]: 8.9 µM
Ki (Coagulation factor XI): 4.7 µM

Ki (Plasma kallikrein): 0.392 µM
Ki (Trypsin): 0.003 µM
Ki (Coagulation factor X): 7.36 µM
Ki (Prothrombin): 14.1 µM
Ki [1]: > 10 µM
Ki (Plasminogen): 0.00057 µM
SMILES: N=C(N)c1ccc(CNC(=O)[C@@H]2Cc3ccc(cc3)NC(=O)CN3CCCN(CC3)CC(=O)Nc3ccc(cc3)C[C@@H](NS(=O)(=O)Cc3ccccc3)C(=O)N2)cc1

Ki (Plasma kallikrein): 0.024 µM
Ki (Trypsin): 0.0249 µM
Ki (Coagulation factor X): 0.237 µM
Ki (Prothrombin): 3.25 µM
Ki [1]: 0.88 µM
Ki (Plasminogen): 0.0051 µM
SMILES: N=C(N)c1ccc(CNC(=O)[C@@H]2Cc3cccc(c3)NC(=O)CCN3CCN(CCC(=O)Nc4ccc(cc4)C[C@@H](NS(=O)(=O)Cc4ccccc4)C(=O)N2)CC3)cc1

Ki (Plasma kallikrein): 0.44 µM
Ki (Trypsin): 0.0417 µM
Ki (Coagulation factor X): 9 µM
Ki (Prothrombin): 5.87 µM
Ki [1]: > 10 µM
Ki (Plasminogen): 0.00076 µM
SMILES: N=C(N)c1ccc(CNC(=O)[C@@H]2Cc3ccc(cc3)NC(=O)CN3CCCN(CC3)CC(=O)NCc3ccc(cc3)C[C@@H](NS(=O)(=O)Cc3ccccc3)C(=O)N2)cc1

Ki (Plasma kallikrein): 0.187 µM
Ki (Trypsin): 0.0178 µM
Ki (Coagulation factor X): 2.51 µM
Ki (Prothrombin): 0.884 µM
Ki [1]: 3.9 µM
SMILES: N=C(N)c1ccc(CNC(=O)[C@@H]2Cc3ccc(cc3)NC(=O)CN3CCN(CC3)CC(=O)NCc3ccc(cc3)C[C@@H](NS(=O)(=O)Cc3ccccc3)C(=O)N2)cc1

Ki (Plasma kallikrein): 0.118 µM
Ki (Trypsin): 0.0078 µM
Ki (Coagulation factor X): 0.415 µM
Ki (Prothrombin): 0.604 µM
Ki [1]: 0.42 µM
SMILES: N=C(N)c1ccc(CNC(=O)[C@@H]2Cc3ccc(cc3)NC(=O)CN3CCN(CC3)CC(=O)Nc3cccc(c3)C[C@@H](NS(=O)(=O)Cc3ccccc3)C(=O)N2)cc1

Ki (Plasma kallikrein): 0.24 µM
Ki (Trypsin): 0.0006 µM
Ki (Coagulation factor X): 1.26 µM
Ki (Prothrombin): 0.376 µM
Ki [1]: 3.8 µM
Ki (Plasminogen): 0.004 µM
SMILES: N=C(N)c1ccc(CNC(=O)[C@@H]2Cc3ccc(cc3)NC(=O)CCN3CCN(CCC(=O)Nc4cccc(c4)C[C@@H](NS(=O)(=O)Cc4ccccc4)C(=O)N2)CC3)cc1

Ki (Plasma kallikrein): 0.0129 µM
Ki (Trypsin): 0.0194 µM
Ki (Coagulation factor X): 1.8 µM
Ki (Prothrombin): 8.02 µM
Ki [1]: 4.1 µM
SMILES: N=C(N)c1ccc(CNC(=O)[C@@H]2Cc3cccc(c3)NC(=O)CN3CCN(CC3)CC(=O)Nc3ccc(cc3)C[C@@H](NS(=O)(=O)Cc3ccccc3)C(=O)N2)cc1

Ki (Plasma kallikrein): 0.116 µM
Ki (Trypsin): 0.126 µM
Ki (Coagulation factor X): 3.25 µM
Ki (Prothrombin): 2.95 µM
Ki [1]: 1.6 µM
Ki (Plasminogen): 0.00171 µM
SMILES: C[C@H]1CN2CC(=O)Nc3ccc(cc3)C[C@@H](C(=O)NCc3ccc(C(=N)N)cc3)NC(=O)[C@H](NS(=O)(=O)Cc3ccccc3)Cc3ccc(cc3)CNC(=O)CN1C[C@@H]2C
